Measurements: ChEMBL document CHEMBL5252539, “In vitro biological evaluation of new antimycobacterial salicylanilide-tuftsin conjugates” (Eur J Med Chem, 2017)
Converted amounts (≈) assume the structure as drawn. The source made the active and inactive calls. The rule behind the calls is not given here. *1 amine or outer side, *2 acyl side, *3 side chain or, on linkers, in order; H or OH if unused. Where a SMILES comes first, the peptide text is derived from it. [ ]: non-standard residue; d: D form. The star is where a group is joined. X1 = C/C(=N\OCC(=O)[*:2])c1ccc(N[*:1])cc1; Benzoyl(5-Br-2-OH) = O=C(c1cc(Br)ccc1O)*; Palmitoyl = CCCCCCCCCCCCCCCC(=O)*

Legend:
[1] = Selectivity index, ratio of IC50 for cytostatic activity against human HepG2 cells to MIC for antimycobacterial activity against Mycobacterium tuberculosis H37Rv ATCC 27294; assay type: toxicity, cell-based; conditions: read-out: Selectivity Index
Procedure, shortened: (§1)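 MTT assay on MonoMac6 or HepG2 cells after 24 h exposure, top concentration 200 µM. SI = IC50 (µM)/MIC (µM) against H37Rv from the 4-week Sula medium assay.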

[2] = system: Mycobacterium tuberculosis; assay: Antimycobacterial activity against Mycobacterium tuberculosis H37Rv ATCC 27294 assessed as reduction in bacterial growth after 28 days by serial dilution method; assay type: functional; conditions: H37Rv ATCC 27294, 672 h, time 28 day
Procedure, shortened: (§2)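 Broth MIC in Sula semisynthetic medium, pH 6.5; 4-week incubation, with 21-day values […] where indicated. Drug-free inoculated bacteria served as growth control. MIC also expressed as drug content (µg/mL) = MIC (µM) × average SAL molar mass × number of SAL per conjugate / 1000.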

MONO-MAC-6 = assay: Cytostatic activity against human MONO-MAC-6 cells assessed as reduction in cell viability incubated for 24 hrs by MTT assay; assay type: functional, cell-based; conditions: MONO-MAC-6, 24 h
Procedure, shortened: (§3)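 MTT viability assay after 24 h exposure of MonoMac6 human monocytic cells or HepG2 human hepatocellular carcinoma cells. Top concentration 200 μM. IC50 taken from dose-response curves as the concentration reducing viability to 50% of maximal.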

[3] = system: Mycobacterium tuberculosis; assay: Antimycobacterial activity against Mycobacterium tuberculosis H37Rv ATCC 27294 assessed as reduction in colony forming unit after 28 days by serial dilution method; assay type: functional, organism-based; conditions: time 28.0 day
Procedure, shortened: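 After the 4-week MIC incubation in Sula semisynthetic medium (pH 6.5), growth inhibition confirmed by plating on Löwenstein-Jensen solid medium and counting colony forming units.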

[4] = system: Mycobacteroides abscessus; assay: Antimycobacterial activity against Mycobacterium abscessus ATCC 19977 assessed as reduction in bacterial growth after 7 days by serial dilution method; assay type: functional; conditions: ATCC 19977, 168 h, time 7 day
Procedure, shortened: (§4)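 MIC determined in Sula semisynthetic medium, pH 6.5, 1 week incubation. Growth inhibition confirmed by plating on Löwenstein-Jensen solid medium and counting CFU. Bacteria inoculated without drug served as growth control.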

[5] = Selectivity index, ratio of IC50 for cytotoxicity against mouse bone marrow derived macrophages to MIC for antimycobacterial activity against Mycobacterium tuberculosis H37Rv ATCC 27294; assay type: toxicity; conditions: read-out: Selectivity Index
Procedure, shortened: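 Murine bone marrow-derived macrophages exposed for 48 h, top concentration 100 µM. Viability read by MTT and IC50 taken from dose-response curves. SI = IC50/MIC against H37Rv.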

[6] = system: Mycobacteroides abscessus; assay: Antimycobacterial activity against Mycobacterium abscessus ATCC 19977 assessed as reduction in colony forming unit after 7 days by serial dilution method; assay type: functional, organism-based; conditions: time 7.0 day; procedure, shortened: as §4
[7] = Cytotoxicity against mouse bone marrow derived macrophages assessed as reduction in cell viability incubated for 48 hrs by MTT assay; assay type: toxicity, cell-based, Macrophage
Procedure, shortened: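 Murine bone marrow-derived macrophages exposed for 48 h, viability by MTT. Highest concentration tested 100 µM. IC50 taken from dose-response curves.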

[8] = Selectivity index, ratio of IC50 for cytostatic activity against human MONO-MAC-6 cells to MIC for antimycobacterial activity against Mycobacterium tuberculosis H37Rv ATCC 27294; assay type: toxicity, cell-based; conditions: read-out: Selectivity Index; procedure, shortened: as §1
HepG2 = assay: Cytostatic activity against human HepG2 cells assessed as reduction in cell viability incubated for 24 hrs by MTT assay; assay type: functional, cell-based; conditions: HepG2, 24 h; procedure, shortened: as §3
[9] = Stability in rat liver lysosomal homogenate assessed as drug degradation at 50 uM and measured upto 24 hrs by HPLC-MS analysis; assay type: ADME, subcellular, Lysosome; conditions: tissue homogenate
Procedure, shortened: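 Conjugates incubated in rat liver lysosomal homogenate. Reaction mixtures sampled at 5 min, 1 h, 2 h, 4 h, 8 h and 24 h and analysed by HPLC-MS (chromatograms and mass spectra) to identify intact conjugate, fragments and cleavage sites.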

[10] = Retention time of the compound by RP-HPLC analysis; assay type: physicochemical
Procedure, shortened: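 Analytical RP-HPLC on a C18 column (5 μm, 100 Å, 4.6 × 150 mm). Eluent A 0.1% TFA in water, eluent B 0.1% TFA in acetonitrile-water 80:20. Gradient 0% B for 5 min, to 60% B at 15 min, to 100% B at 25 min. Flow 1 mL/min, detection at 220 nm.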

[11] = system: Mycobacterium tuberculosis; assay: […] antimycobacterial activity against Mycobacterium tuberculosis H37Rv ATCC 27294 infected in human MONO-MAC-6 cells assessed as reduction in colony forming unit at 250 uM for 6 days by colony counting based analysis; assay type: functional, organism-based; conditions: time 6.0 day
Procedure, shortened: (§5)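 MonoMac6 monolayers infected with H37Rv, then treated with compound at 125 or 250 µM for 3 days. Treatment repeated with fresh compound solution for another 3 days. Intracellular bacteria quantified as CFU against untreated infected cells.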

[12] = system: Mycobacterium tuberculosis; assay: […] antimycobacterial activity against Mycobacterium tuberculosis H37Rv ATCC 27294 infected in human MONO-MAC-6 cells assessed as reduction in colony forming unit at 125 uM for 6 days by colony counting based analysis; assay type: functional, organism-based; conditions: time 6.0 day; procedure, shortened: as §5
[13] = Stability of the compound in Sula's semisynthetic medium containing 10% DMSO assessed as free salicylanilide formation at pH 6.5 at 2 mg/ml after 4 weeks at 37 degree C by reverse phase HPLC analysis
Procedure, shortened: (§6)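 Conjugate incubated in Sula semisynthetic medium (pH 6.5) at 37 °C for 4 weeks. Decomposition to free salicylanilide and 2-hydroxyacetyl-tuftsin derivative followed by analytical RP-HPLC and mass spectrometry.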

[14] = Stability of the compound in Sula's semisynthetic medium containing 10% DMSO assessed as 2-hydroxyacetyl-tuftsin derivative formation at pH 6.5 at 2 mg/ml after 4 weeks at 37 degree C by reverse phase HPLC analysis; procedure, shortened: as §6
[15] = system: Mycobacterium tuberculosis; assay: Antimycobacterial activity against Mycobacterium tuberculosis H37Rv ATCC 27294 assessed as reduction in bacterial growth after 21 days by serial dilution method; assay type: functional; conditions: H37Rv ATCC 27294, 504 h, time 21 day; procedure, shortened: as §2

SMILES	selectivity ratio [1]	MIC [2] [µM]	IC50 (MONO-MAC-6) [µM]	Activity [3]	MIC [4] [µM]	selectivity ratio [5]	Activity [6]	IC50 at 48 h [7] [µM]	selectivity ratio [8]	IC50 (HepG2) [µM]	Stability [9]	Retention_time [10] [min]	Activity [11]	Activity [12]	Stability [13]	Stability [14]	MIC [15] [µM]
CC(=O)c1ccc(NC(=O)c2cc(Br)ccc2O)cc1	2.1	7.5 (≈ 2.51 µg/mL)	18.6	Active	59.8 (≈ 20 µg/mL)	10.2	Active	76.5	2.5	15.9							
C/C(=N\OCC(=O)NCC(=O)N[C@@H](Cc1ccccc1)C(=O)N[C@@H](CC(C)C)C(=O)NCC(=O)N[C@H](C(=O)N[C@@H](CCCCN)C(=O)N1CCC[C@H]1C(=O)N[C@@H](CCCCN)C(=O)NCC(=O)N[C@H](C(=O)N[C@@H](CCCCN)C(=O)N1CCC[C@H]1C(=O)N[C@@H](CCCCN)C(=O)NCC(=O)N[C@H](C(=O)N[C@@H](CCCCN)C(=O)N1CCC[C@H]1C(=O)N[C@@H](CCCCN)C(=O)NCC(=O)N[C@H](C(=O)N[C@@H](CCCCN)C(=O)N1CCC[C@H]1C(=O)N[C@@H](CCCCN)C(=O)NCC(N)=O)[C@@H](C)O)[C@@H](C)O)[C@@H](C)O)[C@@H](C)O)c1ccc(NC(=O)c2cc(Br)ccc2O)cc1	0.8		86.6			0.7		92.1	0.6	112	Unstable	15.7					
C/C(=N\OCC(=O)NCC(=O)N[C@@H](Cc1ccccc1)C(=O)N[C@@H](CC(C)C)C(=O)NCC(=O)N[C@H](C(=O)N[C@@H](CCCCN)C(=O)N1CCC[C@@H]1C(=O)N[C@H](CCCCN)C(=O)NCC(=O)N[C@@H](C(=O)N[C@H](CCCCN)C(=O)N1CCC[C@H]1C(=O)N[C@H](CCCCN)C(=O)NCC(=O)N[C@@H](C(=O)N[C@@H](CCCCN)C(=O)N1CCC[C@@H]1C(=O)N[C@H](CCCCN)C(=O)NCC(=O)N[C@@H](C(=O)N[C@H](CCCCN)C(=O)N1CCC[C@H]1C(=O)N[C@H](CCCCN)C(=O)NCC(N)=O)[C@H](C)O)[C@H](C)O)[C@H](C)O)[C@@H](C)O)c1ccc(NC(=O)c2cc(Br)ccc2O)cc1				Active			Active						Active	inactive	Stable	Stable	
CCCCCCCCCCCCCCCC(=O)NCCCC[C@H](NC(=O)[C@@H]1CCCN1C(=O)[C@H](CCCCN)NC(=O)[C@@H](NC(=O)CO/N=C(\C)c1ccc(NC(=O)c2cc(Br)ccc2O)cc1)[C@@H](C)O)C(=O)NCC(N)=O ({Benzoyl(5-Br-2-OH)}-[X1]TKPK(Palmitoyl)G-NH2)	0.1		53.8	Active	173 (≈ 200 µg/mL)		Active		0.3	23.2	Unstable		Active	Active			173 (≈ 200 µg/mL)
CCCCCCCCCCCCCCCC(=O)NCCCC[C@H](NC(=O)[C@@H]1CCCN1C(=O)[C@H](CCCCN)NC(=O)[C@@H](NC(=O)CO/N=C(\C)c1ccc(NC(=O)c2cc(Br)ccc2O)cc1)[C@@H](C)O)C(=O)NCC(=O)N[C@H](C(=O)N[C@@H](CCCCN)C(=O)N1CCC[C@H]1C(=O)N[C@@H](CCCCN)C(=O)NCC(=O)N[C@H](C(=O)N[C@@H](CCCCN)C(=O)N1CCC[C@H]1C(=O)N[C@@H](CCCCN)C(=O)NCC(=O)N[C@H](C(=O)N[C@@H](CCCCN)C(=O)N1CCC[C@H]1C(=O)N[C@@H](CCCCN)C(=O)NCC(N)=O)[C@@H](C)O)[C@@H](C)O)[C@@H](C)O ({Benzoyl(5-Br-2-OH)}-[X1]TKPK(Palmitoyl)GTKPKGTKPKGTKPKG-NH2)	0.4	92.9 (≈ 250 µg/mL)	16.5	Active	74.3 (≈ 200 µg/mL)	0.2	Active	20.4	0.2	37.6	Unstable	18.4	Active	Active			
C/C(=N\OCC(=O)N[C@H](C(=O)N[C@@H](CCCCN)C(=O)N1CCC[C@H]1C(=O)N[C@@H](CCCCN)C(=O)NCC(N)=O)[C@@H](C)O)c1ccc(NC(=O)c2cc(Br)ccc2O)cc1 ({Benzoyl(5-Br-2-OH)}-[X1]TKPKG-NH2)	> 9.2	21.8 (≈ 20 µg/mL)	> 200	Active	174 (≈ 160 µg/mL)	4.6	Active	> 100	> 9.2	> 200	Unstable	15.6	Active	Active			
CCCCCCCCCCCCCCCC(=O)NCCCC[C@H](NC(=O)[C@@H]1CCCN1C(=O)[C@H](CCCCN)NC(=O)[C@@H](NC(=O)CNC(=O)[C@H](CCCCN)NC(=O)[C@@H]1CCCN1C(=O)[C@H](CCCCN)NC(=O)[C@@H](NC(=O)CNC(=O)[C@H](CCCCN)NC(=O)[C@@H]1CCCN1C(=O)[C@H](CCCCN)NC(=O)[C@@H](NC(=O)CO/N=C(\C)c1ccc(NC(=O)c2cc(Br)ccc2O)cc1)[C@@H](C)O)[C@@H](C)O)[C@@H](C)O)C(=O)NCC(=O)N[C@H](C(=O)N[C@@H](CCCCN)C(=O)N1CCC[C@H]1C(=O)N[C@@H](CCCCN)C(=O)NCC(N)=O)[C@@H](C)O ({Benzoyl(5-Br-2-OH)}-[X1]TKPKGTKPKGTKPK(Palmitoyl)GTKPKG-NH2)	0.5		20.9	Active	74.3 (≈ 200 µg/mL)		Active		0.3	40.4	Unstable	17.3	Active	Active			74.3 (≈ 200 µg/mL)
